Bioassay records deposited in PubChem by several laboratories.
Compounds with a hit are over-represented: about 6.6% of the library has one in this group of screens.
HUVEC inhibit: human endothelial cell proliferation inhibition | viability, % at 10 µM (by protocol) | hit rate 1.1% among 86,000 | HUVEC proliferation, CellTiter-Glo luminescence, 72 h; hits give low values;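 active = viability at or below 30%; inactive = viability above 30%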;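 note: 100% = median luminescence of DMSO-only cell control wells on each plate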
H69AR inhibit: growth inhibitors of human H69AR lung tumor cells; AID 598; hit rate 6% among 85,000; H69AR lung tumor viability, ATP luminescence, 72 h; hits give low values; viability, % at 10 µM;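 active = viability at or below 40%; inactive = viability above 40%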;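 note: multidrug resistant small cell line overexpressing MRP-1 efflux transporter; 100% = mean luminescence of untreated control wells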
Jurkat viability: cytotoxic compounds reducing Jurkat cell viability; Jurkat E6.1 viability, ATP luminescence, 48 h; inhibition, % at 4 µM; hit rate 1.2% among 56,000;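 active = inhibition above the mean inhibition of all tested compounds plus 3 SD, cut at about 28% in these data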
Lung fibro prol: blocks proliferation of human lung fibroblasts. LL 47 human lung fibroblast viability, ATP luminescence; hits give low values. viability, % at 10 µM. hit rate 1.1% among 85,000. AID 719;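 active = viability at or below 50% in the single dose screen; inactive = viability above 50%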;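 note: compound exposure lasted 72 h before the ATP readout; 100% = median luminescence of untreated cell-only wells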
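Times – overnight cell rest, 72 h compound treatment at 37 °C · Test system – human lung fibroblast line LL 47, low passage · Amount – 1,150 cells in each well · Controls – cell-only wells, no compound · Doses – 0.1% DMSO in all compound wells · Measured by – CellTiter-Glo luminescence · Buffer or medium – IMEM plus 15% FBS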
* marks the source's active call; other numbers are inactive results; · = no result given.

SMILES	HUVEC inhibit	H69AR inhibit	Jurkat viability	Lung fibro prol
COc1nc(Nc2nc3ccccc3c(=O)[nH]2)nc2ccc(C)cc12	2.6*	13.9*	-6.5	6.7*
CCOC(=O)C1=C(O)/C(=C/c2cn(CC(=O)NCC3CCCO3)c3ccccc23)SC1=Nc1ccc(C)cc1 (centres undefined)	11.6*	22.6*	·	26.8*
COc1cc2c(=O)n(Cc3ccco3)c(=O)n(CC(=O)c3cccc(Br)c3)c2cc1OC	57.0	2.4*	-0.3	97.5
COc1ccccc1-n1c(N)c(C(=O)NCC2CCCO2)c2nc3ccccc3nc21 (centres undefined)	64.7	53.2	·	80.2
COc1ccccc1-c1cc(C(=O)Nc2cc(C)n(Cc3ccc(Cl)cc3)n2)no1	35.9	5.4*	0.8	98.4
COC(=O)CSC1=NS(=O)(=O)c2ccccc21	80.4	37.1*	0.5	68.7
Oc1c(I)cc(Cl)c2cccnc12	12.1*	8.3*	·	70.0
COc1cc(C(=O)Nc2cccc(-c3nc4cc(C)ccc4o3)c2C)cc(OC)c1OC	83.8	73.3	3.8	81.6
CCOc1cc(NC(=O)c2ccco2)c(OCC)cc1NC(=O)Cc1ccc(OC)c(OC)c1	64.1	71.2	-6.0	96.3
Cc1ccc2c(c1)c1c(n2CC(O)Cn2c(C)nc3ccccc32)/C(=N\O)CCC1 (centres undefined)	3.4*	2.7*	-5.5	93.8
CCCn1nc(C(=O)N2CC(=O)Nc3ccccc32)c2ccccc2c1=O	55.2	25.2*	73.5*	62.5
Cn1ccnc1SCC(=O)Nc1ccc2nc(SCC(=O)NC3CC3)sc2c1	91.5	37.0*	·	95.2
O=C(Nc1nnc(-c2ccccc2)o1)c1nc2ccccc2s1	66.7	29.1*	-5.1	90.4
COc1cc(Cl)c(C)cc1NC(=O)COC(=O)/C=C/c1c(C)nn(C2CCS(=O)(=O)C2)c1Cl (centres undefined)	56.4	32.8*	·	65.0
CCOC(=O)c1cnn(-c2nc3sc4c(c3c(=O)[nH]2)CCCC4)c1N	36.7	29.5*	8.8	45.1*
O=Cc1c(N2CCCCCC2)nc2ccccn2c1=O	93.3	101.9	·	93.6
CCn1cc(C(=O)Nn2cnnc2)c(=O)c2ccc(C)nc21	106.5	94.8	-2.6	99.6
CCOC(=O)c1ccc(N=Cc2nc3ccccc3n2C)cc1	80.0	81.1	-12.4	94.3
Cc1ccc(N=Nc2c(C)[nH][nH]c2=O)c(C)c1	13.2*	24.2*	·	91.2
CCc1nc(SCC(=O)NCc2ccccc2)c2c(=O)n(C)c(=O)n(C)c2n1	87.1	27.3*	·	93.6
O=C1OCCC1Sc1nc(-c2ccccc2)cs1 (centres undefined)	88.3	90.2	-1.7	91.4
COc1ccc2c(C)nc(Nc3nc(C)c(C)c(=O)[nH]3)nc2c1	14.4*	30.5*	·	13.1*
C=CCNC(=O)c1c(N)n(-c2ccc3c(c2)OCO3)c2nc3ccccc3nc12	37.0	12.7*	-4.9	30.7*
Cc1ccc2c(Cl)cc(Cl)c(OCC(=O)NC(=O)NCc3ccco3)c2n1	83.0	30.1*	-5.8	92.9
CCCCn1c(=NC(=O)c2ccco2)c(C(=O)OCC)cc2c(=O)n3ccccc3nc21	89.4	40.6	·	97.5
SMILES	HUVEC inhibit	H69AR inhibit	Jurkat viability	Lung fibro prol
c1ccc2c(CCNc3ncnc4nc[nH]c34)c[nH]c2c1	65.1	20.1*	87.6*	83.5
COc1cc(/C=C/C(=O)CC(=O)/C=C/c2ccc(O)c(OC)c2)ccc1O	22.3*	4.3*	·	20.6*
CC(NS(=O)(=O)c1ccccc1)C(c1cccs1)N1CCN(C)CC1 (centres undefined)	100.3	97.3	·	98.8
COc1cccc2cc(C(=O)NCc3ccco3)c(=Nc3ccc(C(=O)O)cc3)oc12	77.9	11.9*	·	85.5
CC1(C)CC(=O)C2=C(C1)OC(N)=C(C#N)C2c1ccccc1 (centres undefined)	96.5	89.7	-0.7	95.3
Cc1cccn2c(=O)c3cc(C(=O)NCc4ccco4)c(=N)n(CCc4ccccc4)c3nc12	55.8	31.1*	16.2	59.4
Cc1nn(CC#N)c(=O)n1-c1ccc(F)cc1	93.7	97.1	·	99.7
CCC(C)n1cnc2c(c1=O)c1nc3ccccc3nc1n2Cc1ccc2c(c1)OCO2 (centres undefined)	70.9	68.9	-1.6	91.9
N#Cc1ccc(C(=O)Nc2ccc(N3CCN(C(=O)c4ccco4)CC3)cc2)c(F)c1	106.0	86.6	·	112.6
Cc1ccc(-c2nc3ccccc3s2)cc1S(=O)(=O)N1CCCC1	108.0	32.4*	·	96.6
COc1ccc(C(=O)Nc2oc(-c3ccccc3)c(-c3ccccc3)c2C#N)cc1	67.2	62.5	·	102.3
Cc1cc(NC(=O)c2cc(S(=O)(=O)N3CCCCC3)ccc2C)n(-c2ccccn2)n1	96.3	67.0	7.5	101.3
CC(=O)C(Sc1nc(-c2ccco2)nc2c1c(=O)n(C)c(=O)n2C)C(=O)N(C)C (centres undefined)	96.9	74.8	-5.6	95.2
Cc1nn(-c2ccc(Cl)cc2)c2sc(C(=O)N3CCN(c4ccccn4)CC3)cc12	35.6	21.0*	0.2	95.8
COc1ccccc1/C=C/C1(C(=O)NC2CCCC2)CC(=O)N1c1ccc(C)cc1 (centres undefined)	39.1	2.1*	·	47.6*
O=C(OCc1nnc(-c2ccccc2)o1)C1CCN(S(=O)(=O)c2cccs2)CC1	93.0	102.2	9.4	103.1
S=c1[nH]nc(COc2ccc3c(c2)OCO3)n1-c1ccccc1	93.1	37.4*	-0.2	97.7
Cn1nnnc1P(=O)(c1ccccc1)c1ccccc1	94.4	92.3	·	97.9
CCn1c2ccccc2c2nnc(SCN3C(=O)c4ccccc4C3=O)nc21	54.6	57.1	3.8	92.2
CCOC(=O)CSc1ncnc2c1nnn2-c1ccc(F)cc1	87.1	104.5	-4.1	97.2
O=C(c1cc(-c2ccccc2O)on1)N1CCc2ccccc2C1	88.8	102.0	-6.5	101.9
Cn1c(C(=O)N2CCCC(C(=O)NCCCSC3CCCCC3)C2)cc2sccc21 (centres undefined)	71.1	29.1*	7.0	93.8
COc1cc(OC)c(C2=NOC(C(=O)O)C2)cc1Cl (centres undefined)	105.8	92.8	7.0	90.9
c1ccc(C2(CNc3ccccn3)CCCC2)cc1	99.1	96.5	·	101.1
COCCNC(=O)c1cc(-c2ccccc2OC)on1	90.4	36.3*	28.6	95.1
SMILES	HUVEC inhibit	H69AR inhibit	Jurkat viability	Lung fibro prol
CS(=O)(=O)N1CCC(C(=O)Nc2ccc3c(c2)OCCO3)CC1	97.8	92.7	·	97.7
O=C(CC1Sc2ncnn2C1=O)Nc1ccc(Br)cc1 (centres undefined)	94.2	97.8	-3.4	92.3
COc1ccc(-n2c(SCC(=O)Nc3cc(C)on3)nc3c(c2=O)SCC3)cc1	58.2	92.4	-2.0	66.4
CCOc1ncccc1C(=O)Nc1cccc(C(=O)Nc2cccc(S(=O)(=O)CCO)c2)c1	71.1	30.2*	9.4	92.7
CCCSc1nc2c(=O)[nH][nH]c(=O)c2n1Cc1ccccc1	95.2	97.7	·	96.8
CCCn1c(NC(=O)c2cccc(S(=O)(=O)N3CCCC3)c2)nc2ccccc21	52.2	16.6*	44.5*	53.0
O=C1N/C(=C\c2ccccc2)c2ccccc21	42.7	24.1*	81.2*	74.7
COc1cc(/C=N/NC(=O)CCc2c(C)n[nH]c2C)cc(OC)c1OC	92.1	91.4	·	102.0
Cn1c(=O)c2c(SCc3c(F)cccc3Cl)nc(CC(C)(C)C)nc2n(C)c1=O	100.2	74.8	·	91.3
O=c1cc(/C=C/c2cccs2)[nH]c2ccccc12	56.7	24.9*	·	78.6
CCOC(=O)N1CCN(C(=O)C2CCCN(c3nc4ccc(OCC)cc4s3)C2)CC1 (centres undefined)	112.0	60.3	0.6	95.1
COc1cc(/C=N/Nc2snc(SC)c2C#N)cc(OC)c1OC	60.0	24.5*	·	71.3
O=C(Cn1c(C(=O)N2CCN(C3CCCC3)CC2)cc2sccc21)c1ccccc1	94.3	89.7	-2.9	88.9
COc1ccccc1C(=O)Oc1cc(N)n(S(=O)(=O)c2ccc(C)cc2)n1	·	·	15.0	·
